Assay results published in ChEMBL document CHEMBL1138614, “Synthesis and antibacterial activities of novel oxazolidinones having spiro[2,4]heptane moieties” (2009).
≈ marks a conversion by molar mass, not a printed value.

What was measured:
Type in all cases: functional
[1] = tested on: Staphylococcus aureus; experiment: Antibacterial activity against Staphylococcus aureus C463 after 18 to 20 hrs by agar dilution method
Method in brief: (§1)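 Agar dilution MIC on test agar. Bacteria grown overnight in tryptosoy broth, diluted in the same broth to about 10⁶ cells/mL, then applied with an inoculating device onto agar holding serial twofold dilutions of compound. Plates incubated at 37 °C for 18–20 h. MIC taken as the lowest concentration visibly inhibiting growth, in µg/ml.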

[2] = tested on: Staphylococcus; experiment: Antibacterial activity against Coagulase negative Staphylococcus after 18 to 20 hrs by agar dilution method
Method in brief: (§2)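 Agar dilution: bacteria grown overnight in tryptosoy broth and diluted in the same broth to about 10⁶ cells/mL. A multipoint inoculating device spotted them onto test agar carrying serial twofold dilutions of compound. Plates were held at 37 °C for 18–20 h. MIC (µg/ml) was read as the lowest concentration giving visible inhibition of growth.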

[3] = tested on: Enterococcus faecalis; experiment: Antibacterial activity against Enterococcus faecalis C474 after 18 to 20 hrs by agar dilution method; method in brief: as §2
[4] = tested on: Enterococcus faecium; experiment: Antibacterial activity against Enterococcus faecium C803 after 18 to 20 hrs by agar dilution method; method in brief: as §1
[5] = tested on: Streptococcus pneumoniae; experiment: Antibacterial activity against Streptococcus pneumoniae C402 after 18 to 20 hrs by agar dilution method; method in brief: as §2
[6] = tested on: Streptococcus pyogenes; experiment: Antibacterial activity against Streptococcus pyogenes ATCC 8736 after 18 to 20 hrs by agar dilution method; method in brief: as §2
[7] = tested on: Streptococcus agalactiae; experiment: Antibacterial activity against Streptococcus agalactiae ATCC 2901 after 18 to 20 hrs by agar dilution method; method in brief: as §2
[8] = tested on: Haemophilus influenzae; experiment: Antibacterial activity against Haemophilus influenzae after 18 to 20 hrs by agar dilution method; method in brief: as §2
[9] = tested on: Staphylococcus aureus; experiment: Antibacterial activity against methicillin-resistant Staphylococcus aureus after 18 to 20 hrs by agar dilution method; method in brief: as §1
[10] = tested on: Enterococcus faecalis; experiment: Antibacterial activity against vancomycin-resistant Enterococcus faecalis after 18 to 20 hrs by agar dilution method; method in brief: as §1
[11] = tested on: Enterococcus faecium; experiment: Antibacterial activity against vancomycin-resistant Enterococcus faecium after 18 to 20 hrs by agar dilution method; method in brief: as §1
[12] = tested on: Enterococcus; experiment: Antibacterial activity against vancomycin-resistant Enterococcus 1 after 18 to 20 hrs by agar dilution method; method in brief: as §1
[13] = tested on: Enterococcus; experiment: Antibacterial activity against vancomycin-resistant Enterococcus 2 after 18 to 20 hrs by agar dilution method; method in brief: as §1
[14] = tested on: Enterococcus; experiment: Antibacterial activity against vancomycin-resistant Enterococcus 3 after 18 to 20 hrs by agar dilution method; method in brief: as §1
[15] = tested on: Enterococcus; experiment: Antibacterial activity against vancomycin-resistant Enterococcus 4 after 18 to 20 hrs by agar dilution method; method in brief: as §1
[16] = tested on: Enterococcus; experiment: Antibacterial activity against vancomycin-resistant Enterococcus 5 after 18 to 20 hrs by agar dilution method; method in brief: as §1
[17] = tested on: Enterococcus; experiment: Antibacterial activity against vancomycin-resistant Enterococcus 6 after 18 to 20 hrs by agar dilution method; method in brief: as §1

SMILES | MIC [1] [µg/mL] | MIC [2] [µg/mL] | MIC [3] [µg/mL] | MIC [4] [µg/mL] | MIC [5] [µg/mL] | MIC [6] [µg/mL] | MIC [7] [µg/mL] | MIC [8] [µg/mL] | MIC [9] [µg/mL] | MIC [10] [µg/mL] | MIC [11] [µg/mL] | MIC [12] [µg/mL] | MIC [13] [µg/mL] | MIC [14] [µg/mL] | MIC [15] [µg/mL] | MIC [16] [µg/mL] | MIC [17] [µg/mL]
CC(=O)NC[C@H]1CN(c2ccc(N3CC(N)C4(CC4)C3)c(F)c2)C(=O)O1 (stereo not given in full) | 6.25 (≈ 17.2 µM) | 6.25 (≈ 17.2 µM) | 6.25 (≈ 17.2 µM) | 6.25 (≈ 17.2 µM) | 6.25 (≈ 17.2 µM) | 6.25 (≈ 17.2 µM) | 6.25 (≈ 17.2 µM) | 6.25 (≈ 17.2 µM) | 6.25 (≈ 17.2 µM) | 12.5 (≈ 34.5 µM) | 6.25 (≈ 17.2 µM) | 12.5 (≈ 34.5 µM) | 6.25 (≈ 17.2 µM) | 6.25 (≈ 17.2 µM) | 6.25 (≈ 17.2 µM) | 6.25 (≈ 17.2 µM) | 12.5 (≈ 34.5 µM)
CC(=O)NC[C@H]1CN(c2ccc(N3CC(O)C4(CC4)C3)c(F)c2)C(=O)O1 (stereo not given in full) | 12.5 (≈ 34.4 µM) | 12.5 (≈ 34.4 µM) | 12.5 (≈ 34.4 µM) | 6.25 (≈ 17.2 µM) | 3.12 (≈ 8.59 µM) | 6.25 (≈ 17.2 µM) | 6.25 (≈ 17.2 µM) | 6.25 (≈ 17.2 µM) | 6.25 (≈ 17.2 µM) | 6.25 (≈ 17.2 µM) | 6.25 (≈ 17.2 µM) | 3.12 (≈ 8.59 µM) | 6.25 (≈ 17.2 µM) | 6.25 (≈ 17.2 µM) | 6.25 (≈ 17.2 µM) | 6.25 (≈ 17.2 µM) | 3.12 (≈ 8.59 µM)
CC(=O)NC[C@H]1CN(c2ccc(N3C/C(=N\O)C4(CC4)C3)c(F)c2)C(=O)O1 | 12.5 (≈ 33.2 µM) | 25 (≈ 66.4 µM) | 25 (≈ 66.4 µM) | 12.5 (≈ 33.2 µM) | 12.5 (≈ 33.2 µM) | 6.25 (≈ 16.6 µM) | 6.25 (≈ 16.6 µM) | 12.5 (≈ 33.2 µM) | 12.5 (≈ 33.2 µM) | 12.5 (≈ 33.2 µM) | 12.5 (≈ 33.2 µM) | 12.5 (≈ 33.2 µM) | 6.25 (≈ 16.6 µM) | 6.25 (≈ 16.6 µM) | 6.25 (≈ 16.6 µM) | 6.25 (≈ 16.6 µM) | 12.5 (≈ 33.2 µM)
CCCO/N=C1\CN(c2ccc(N3C[C@H](CNC(C)=O)OC3=O)cc2F)CC12CC2 | 25 (≈ 59.7 µM) | 12.5 (≈ 29.9 µM) | 25 (≈ 59.7 µM) | 12.5 (≈ 29.9 µM) | 12.5 (≈ 29.9 µM) | 12.5 (≈ 29.9 µM) | 12.5 (≈ 29.9 µM) | 25 (≈ 59.7 µM) | 12.5 (≈ 29.9 µM) | 25 (≈ 59.7 µM) | 12.5 (≈ 29.9 µM) | 12.5 (≈ 29.9 µM) | 12.5 (≈ 29.9 µM) | 12.5 (≈ 29.9 µM) | 12.5 (≈ 29.9 µM) | 12.5 (≈ 29.9 µM) | 12.5 (≈ 29.9 µM)
CC(=O)NC[C@H]1CN(c2ccc(N3CC(F)C4(CC4)C3)c(F)c2)C(=O)O1 (stereo not given in full) | 3.12 (≈ 8.54 µM) | 3.12 (≈ 8.54 µM) | 1.56 (≈ 4.27 µM) | 0.78 (≈ 2.13 µM) | 1.56 (≈ 4.27 µM) | 1.56 (≈ 4.27 µM) | 0.78 (≈ 2.13 µM) | 0.39 (≈ 1.07 µM) | 0.78 (≈ 2.13 µM) | 1.56 (≈ 4.27 µM) | 1.56 (≈ 4.27 µM) | 1.56 (≈ 4.27 µM) | 1.56 (≈ 4.27 µM) | 3.12 (≈ 8.54 µM) | 0.78 (≈ 2.13 µM) | 0.78 (≈ 2.13 µM) | 1.56 (≈ 4.27 µM)
CC(=O)NC[C@H]1CN(c2ccc(N3C/C(=N\N)C4(CC4)C3)c(F)c2)C(=O)O1 | 25 (≈ 66.6 µM) | 12.5 (≈ 33.3 µM) | 25 (≈ 66.6 µM) | 25 (≈ 66.6 µM) | 25 (≈ 66.6 µM) | 12.5 (≈ 33.3 µM) | 25 (≈ 66.6 µM) | 25 (≈ 66.6 µM) | 25 (≈ 66.6 µM) | 50 (≈ 133 µM) | 25 (≈ 66.6 µM) | 12.5 (≈ 33.3 µM) | 25 (≈ 66.6 µM) | 12.5 (≈ 33.3 µM) | 25 (≈ 66.6 µM) | 12.5 (≈ 33.3 µM) | 25 (≈ 66.6 µM)
CCO/N=C1\CN(c2ccc(N3C[C@H](CNC(C)=O)OC3=O)cc2F)CC12CC2 | 12.5 (≈ 30.9 µM) | 12.5 (≈ 30.9 µM) | 25 (≈ 61.8 µM) | 12.5 (≈ 30.9 µM) | 12.5 (≈ 30.9 µM) | 12.5 (≈ 30.9 µM) | 12.5 (≈ 30.9 µM) | 12.5 (≈ 30.9 µM) | 12.5 (≈ 30.9 µM) | 12.5 (≈ 30.9 µM) | 12.5 (≈ 30.9 µM) | 12.5 (≈ 30.9 µM) | 6.25 (≈ 15.5 µM) | 6.25 (≈ 15.5 µM) | 12.5 (≈ 30.9 µM) | 6.25 (≈ 15.5 µM) | 6.25 (≈ 15.5 µM)
CC(=O)NC[C@H]1CN(c2ccc(N3CC(=O)C4(CC4)C3)c(F)c2)C(=O)O1 | 3.12 (≈ 8.63 µM) | 3.12 (≈ 8.63 µM) | 6.25 (≈ 17.3 µM) | 1.56 (≈ 4.32 µM) | 0.78 (≈ 2.16 µM) | 3.12 (≈ 8.63 µM) | 1.56 (≈ 4.32 µM) | 1.56 (≈ 4.32 µM) | 3.12 (≈ 8.63 µM) | 1.56 (≈ 4.32 µM) | 1.56 (≈ 4.32 µM) | 3.12 (≈ 8.63 µM) | 1.56 (≈ 4.32 µM) | 1.56 (≈ 4.32 µM) | 3.12 (≈ 8.63 µM) | 3.12 (≈ 8.63 µM) | 1.56 (≈ 4.32 µM)
CO/N=C1\CN(c2ccc(N3C[C@H](CNC(C)=O)OC3=O)cc2F)CC12CC2 | 6.25 (≈ 16 µM) | 12.5 (≈ 32 µM) | 12.5 (≈ 32 µM) | 6.25 (≈ 16 µM) | 3.12 (≈ 7.99 µM) | 6.25 (≈ 16 µM) | 6.25 (≈ 16 µM) | 6.25 (≈ 16 µM) | 6.25 (≈ 16 µM) | 6.25 (≈ 16 µM) | 6.25 (≈ 16 µM) | 6.25 (≈ 16 µM) | 3.12 (≈ 7.99 µM) | 6.25 (≈ 16 µM) | 6.25 (≈ 16 µM) | 6.25 (≈ 16 µM) | 6.25 (≈ 16 µM)
CC(=O)NC[C@H]1CN(c2ccc(N3CCOCC3)c(F)c2)C(=O)O1 [LINEZOLID] | 3.12 (≈ 9.25 µM) | 3.12 (≈ 9.25 µM) | 1.56 (≈ 4.62 µM) | 1.56 (≈ 4.62 µM) | 0.78 (≈ 2.31 µM) | 1.56 (≈ 4.62 µM) | 1.56 (≈ 4.62 µM) | 1.56 (≈ 4.62 µM) | 1.56 (≈ 4.62 µM) | 1.56 (≈ 4.62 µM) | 1.56 (≈ 4.62 µM) | 1.56 (≈ 4.62 µM) | 1.56 (≈ 4.62 µM) | 1.56 (≈ 4.62 µM) | 1.56 (≈ 4.62 µM) | 1.56 (≈ 4.62 µM) | 1.56 (≈ 4.62 µM)
